Assay results as given in ChEMBL document CHEMBL4339190, “2,6-Disubstituted imidazo[2,1-b][1,3,4]thiadiazole derivatives as potent staphylococcal biofilm inhibitors” (Eur J Med Chem, 2019).

What was measured:
Pseudomonas aeruginosa [1] = assay: Antimicrobial activity against Pseudomonas aeruginosa ATCC 15442 assessed as growth inhibition of planktonic forms incubated for 24 hrs; type: organism-based; details: in vitro
In short: (§1)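 Broth microdilution in tryptic soy broth. Two-fold series 100 to 0.75 μg/mL made from a 1 mg/mL stock in 0.9% NaCl. Inoculum ~10⁶ cfu/mL taken from a 24 h culture, 37 °C 24 h.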

Staphylococcus aureus [2] = assay: Antimicrobial activity against Staphylococcus aureus ATCC 25923 assessed as growth inhibition of planktonic forms incubated for 24 hrs; type: organism-based; details: in vitro; in short: as §1
Staphylococcus aureus [3] = assay: Antibiofilm activity against Staphylococcus aureus ATCC 6538 incubated for 24 hrs by crystal violet-staining based assay; type: functional
In short: (§2)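 Biofilm prevention: 0.5 McFarland inoculum (2.5 µL) in 100 µL TSB with 2% w/v glucose, compound present from the start over 100–0.1 µg/mL, 37 °C 24 h. Washed with PBS, stained 0.1% w/v crystal violet 30 min, eluted with 33% v/v acetic acid, read at 570 nm. BIC50 (50% inhibition versus untreated control) derived by linear regression; triplicate, repeated at least twice.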

Escherichia coli [4] = assay: Antimicrobial activity against Escherichia coli ATCC 25922 assessed as growth inhibition of planktonic forms incubated for 24 hrs; type: organism-based; details: in vitro; in short: as §1
[5] = system: Staphylococcus epidermidis; assay: Antibiofilm activity against Staphylococcus epidermidis ATCC 12228 incubated for 24 hrs by crystal violet-staining based assay; type: functional; in short: as §2
Escherichia coli [6] = assay: Antibiofilm activity against Escherichia coli ATCC 25922 assessed as inhibition of biofilm formation at 100 ug/ml incubated for 24 hrs by crystal violet-staining based assay; type: functional; details: ATCC 25922, 24 h
Pseudomonas aeruginosa [7] = assay: Antibiofilm activity against Pseudomonas aeruginosa ATCC 15442 assessed as inhibition of biofilm formation at 100 ug/ml incubated for 24 hrs by crystal violet-staining based assay; type: functional; details: ATCC 15442, 24 h
[8] = system: Staphylococcus epidermidis; assay: Antimicrobial activity against Staphylococcus epidermidis ATCC 12228 assessed as growth inhibition of planktonic forms incubated for 24 hrs; type: organism-based; details: in vitro; in short: as §1
Staphylococcus aureus [9] = assay: Antibiofilm activity against Staphylococcus aureus ATCC 25923 incubated for 24 hrs by crystal violet-staining based assay; type: functional; in short: as §2
Staphylococcus aureus [10] = assay: Antimicrobial activity against Staphylococcus aureus ATCC 6538 assessed as growth inhibition of planktonic forms incubated for 24 hrs; type: organism-based; details: in vitro; in short: as §1
Pseudomonas aeruginosa [11] = assay: Antibiofilm activity against Pseudomonas aeruginosa ATCC 15442 incubated for 24 hrs by crystal violet-staining based assay; type: functional; in short: as §2

Row | SMILES | MIC (Pseudomonas aeruginosa [1]) [µg/mL] | MIC (Staphylococcus aureus [2]) [µg/mL] | MBIC50 (Staphylococcus aureus [3]) [µM] | inhibition (Staphylococcus aureus [3]) | MIC (Escherichia coli [4]) [µg/mL] | MBIC50 [5] [µM] | inhibition [5] | inhibition at 100 µg/mL (Escherichia coli [6]) [%] | inhibition at 100 µg/mL (Pseudomonas aeruginosa [7]) [%] | MIC [8] [µg/mL] | MBIC50 (Staphylococcus aureus [9]) [µM] | inhibition (Staphylococcus aureus [9]) | MIC (Staphylococcus aureus [10]) [µg/mL] | MBIC50 (Pseudomonas aeruginosa [11]) [µM] | inhibition (Pseudomonas aeruginosa [11])
1 | O=[N+]([O-])c1ccc(-c2cn3nc(-c4c[nH]c5ccccc45)sc3n2)cc1 | > 100 | > 100 | 20.2 | Dose-dependent effect | > 100 | 41.2 | Dose-dependent effect | < 15 | < 15 | > 100 | 47.5 | Dose-dependent effect | > 100 | – | –
2 | Br.Fc1ccc(-c2cn3nc(-c4c[nH]c5ccccc45)sc3n2)cc1 | > 100 | > 100 | 13.4 | Dose-dependent effect | > 100 | 30.8 | Dose-dependent effect | < 15 | – | > 100 | 15.6 | Dose-dependent effect | > 100 | 47.4 | Dose-dependent effect
3 | Br.COc1ccc(OC)c(-c2cn3nc(-c4c[nH]c5ccc(Br)cc45)sc3n2)c1 | > 100 | > 100 | 16.5 | Dose-dependent effect | > 100 | 36.1 | Dose-dependent effect | < 15 | < 15 | > 100 | 26.4 | Dose-dependent effect | > 100 | – | –
4 | Br.Cn1cc(-c2nn3cc(-c4ccc(C(F)(F)F)cc4)nc3s2)c2cc(Br)ccc21 | > 100 | > 100 | – | – | > 100 | – | – | – | – | > 100 | – | – | > 100 | – | –
5 | Br.COc1cccc(-c2cn3nc(-c4c[nH]c5ccc(Cl)cc45)sc3n2)c1 | > 100 | > 100 | 15.1 | Dose-dependent effect | > 100 | 32.7 | Dose-dependent effect | < 15 | – | > 100 | 31.6 | Dose-dependent effect | > 100 | 29 | Dose-dependent effect
6 | Br.COc1ccc(OC)c(-c2cn3nc(-c4cn(C)c5ccccc45)sc3n2)c1 | > 100 | > 100 | 3.6 | Dose-dependent effect | > 100 | 25 | Dose-dependent effect | < 15 | – | > 100 | 24.3 | Dose-dependent effect | > 100 | – | –
7 | FC(F)(F)c1ccc(-c2cn3nc(-c4c[nH]c5ccc(Br)cc45)sc3n2)cc1 | > 100 | > 100 | 13.3 | Dose-dependent effect | > 100 | 19.2 | Dose-dependent effect | < 15 | < 15 | > 100 | 16.8 | Dose-dependent effect | > 100 | – | –
8 | Br.O=[N+]([O-])c1ccc(-c2cn3nc(-c4c[nH]c5ccc(Cl)cc45)sc3n2)cc1 | > 100 | > 100 | 35.8 | Dose-dependent effect | > 100 | 28.5 | Dose-dependent effect | < 15 | < 15 | > 100 | 55.3 | Dose-dependent effect | > 100 | – | –
9 | O=[N+]([O-])c1ccc(-c2cn3nc(-c4c[nH]c5ccc(Br)cc45)sc3n2)cc1 | > 100 | > 100 | 27 | Dose-dependent effect | > 100 | 19.1 | Dose-dependent effect | < 15 | – | > 100 | 23.9 | Dose-dependent effect | > 100 | 43.3 | Dose-dependent effect
